Experimental data from ChEMBL document CHEMBL3046106, “Synthesis and herbicidal activity of diphenyl ether derivatives containing unsaturated carboxylates” (J Agric Food Chem, 2011).

Assays:
Format in all cases: functional
Abutilon theophrasti [1] = assay: Herbicidal activity against Abutilon theophrasti (velvetleaf) at 200 g/hm2 postemergent application after 2 weeks
How it was run: (§1)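 Seedlings grown 14 days in the greenhouse; plants uniform in size and stage were chosen. Test compound in acetone sprayed post-emergence at a carrier volume equivalent to 187 L/ha. Plants returned to the greenhouse and watered; untreated plants served as control. Each species scored visually two weeks after application on a 0–100 scale (0 no activity, 100 total control).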

Abutilon theophrasti [2] = assay: Herbicidal activity against Abutilon theophrasti (velvetleaf) at 1000 g/hm2 postemergent application after 2 weeks; how it was run: as §1
Digitaria sanguinalis [3] = assay: Herbicidal activity against Digitaria sanguinalis (hairy crabgrass) at 200 g/hm2 postemergent application after 2 weeks; how it was run: as §1
Digitaria sanguinalis [4] = assay: Herbicidal activity against Digitaria sanguinalis (hairy crabgrass) at 1000 g/hm2 postemergent application after 2 weeks; how it was run: as §1
Echinochloa crus-galli [5] = assay: Herbicidal activity against Echinochloa crus-galli (barnyard grass) at 200 g/hm2 postemergent application after 2 weeks; how it was run: as §1
Echinochloa crus-galli [6] = assay: Herbicidal activity against Echinochloa crus-galli (barnyard grass) at 1000 g/hm2 postemergent application after 2 weeks; how it was run: as §1
Abutilon theophrasti [7] = assay: Herbicidal activity against Abutilon theophrasti (velvetleaf) at 30 g/hm2 postemergent application after 2 weeks; how it was run: as §1
Abutilon theophrasti [8] = assay: Herbicidal activity against Abutilon theophrasti (velvetleaf) at 120 g/hm2 postemergent application after 2 weeks; how it was run: as §1
Abutilon theophrasti [9] = assay: Herbicidal activity against Abutilon theophrasti (velvetleaf) at 480 g/hm2 postemergent application after 2 weeks; how it was run: as §1
Digitaria sanguinalis [10] = assay: Herbicidal activity against Digitaria sanguinalis (hairy crabgrass) at 120 g/hm2 postemergent application after 2 weeks; how it was run: as §1
Digitaria sanguinalis [11] = assay: Herbicidal activity against Digitaria sanguinalis (hairy crabgrass) at 30 g/hm2 postemergent application after 2 weeks; how it was run: as §1
Digitaria sanguinalis [12] = assay: Herbicidal activity against Digitaria sanguinalis (hairy crabgrass) at 480 g/hm2 postemergent application after 2 weeks; how it was run: as §1
Echinochloa crus-galli [13] = assay: Herbicidal activity against Echinochloa crus-galli (barnyard grass) at 30 g/hm2 postemergent application after 2 weeks; how it was run: as §1
Echinochloa crus-galli [14] = assay: Herbicidal activity against Echinochloa crus-galli (barnyard grass) at 120 g/hm2 postemergent application after 2 weeks; how it was run: as §1
Echinochloa crus-galli [15] = assay: Herbicidal activity against Echinochloa crus-galli (barnyard grass) at 480 g/hm2 postemergent application after 2 weeks; how it was run: as §1
Abutilon theophrasti [16] = assay: Herbicidal activity against Abutilon theophrasti (velvetleaf) at 40 g/hm2 postemergent application after 2 weeks; how it was run: as §1
Digitaria sanguinalis [17] = assay: Herbicidal activity against Digitaria sanguinalis (hairy crabgrass) at 40 g/hm2 postemergent application after 2 weeks; how it was run: as §1
Echinochloa crus-galli [18] = assay: Herbicidal activity against Echinochloa crus-galli (barnyard grass) at 40 g/hm2 postemergent application after 2 weeks; how it was run: as §1

Structure (SMILES) | Activity (Abutilon theophrasti [1]) [%] | Activity (Abutilon theophrasti [2]) [%] | Activity (Digitaria sanguinalis [3]) [%] | Activity (Digitaria sanguinalis [4]) [%] | Activity (Echinochloa crus-galli [5]) [%] | Activity (Echinochloa crus-galli [6]) [%] | Activity (Abutilon theophrasti [7]) [%] | Activity (Abutilon theophrasti [8]) [%] | Activity (Abutilon theophrasti [9]) [%] | Activity (Digitaria sanguinalis [10]) [%] | Activity (Digitaria sanguinalis [11]) [%] | Activity (Digitaria sanguinalis [12]) [%] | Activity (Echinochloa crus-galli [13]) [%] | Activity (Echinochloa crus-galli [14]) [%] | Activity (Echinochloa crus-galli [15]) [%] | Activity (Abutilon theophrasti [16]) [%] | Activity (Digitaria sanguinalis [17]) [%] | Activity (Echinochloa crus-galli [18]) [%]
CCC/C(=C\C(=O)OCC)OC(=O)c1cc(Oc2ccc(C(F)(F)F)cc2Cl)ccc1[N+](=O)[O-] | 0 | 0 | 5 | 15 | 5 | 35 | – | – | – | – | – | – | – | – | – | – | – | –
C=CCOC(=O)/C=C(\C)OC(=O)c1cc(Oc2ccc(C(F)(F)F)cc2Cl)ccc1[N+](=O)[O-] | 0 | 40 | 5 | 35 | 5 | 25 | – | – | – | – | – | – | – | – | – | – | – | –
CC/C(=C\C(=O)OC)OC(=O)c1cc(Oc2ccc(C(F)(F)F)cc2Cl)ccc1[N+](=O)[O-] | 0 | 10 | 5 | 15 | 0 | 35 | – | – | – | – | – | – | – | – | – | – | – | –
COC(=O)/C=C/COC(=O)c1cc(Oc2ccc(C(F)(F)F)cc2Cl)ccc1[N+](=O)[O-] | – | – | – | – | – | – | 30 | 95 | 100 | 80 | 20 | 90 | 10 | 60 | 80 | – | – | –
C/C(=C\C(=O)OC(C)(C)C)OC(=O)c1cc(Oc2ccc(C(F)(F)F)cc2Cl)ccc1[N+](=O)[O-] | 50 | 75 | 15 | 40 | 30 | 45 | – | – | – | – | – | – | – | – | – | 30 | 5 | 5
CCCOC(=O)/C=C/COC(=O)c1cc(Oc2ccc(C(F)(F)F)cc2Cl)ccc1[N+](=O)[O-] | – | – | – | – | – | – | 95 | 100 | 100 | 80 | 70 | 90 | 10 | 40 | 70 | – | – | –
CCOC(=O)/C(C)=C(\C)OC(=O)c1cc(Oc2ccc(C(F)(F)F)cc2Cl)ccc1[N+](=O)[O-] | 35 | 100 | 50 | 55 | 15 | 25 | – | – | – | – | – | – | – | – | – | 0 | 20 | 10
C=C(C(=O)OCC)C(C)OC(=O)c1cc(Oc2ccc(C(F)(F)F)cc2Cl)ccc1Cl (stereo not drawn) | 75 | 100 | 35 | 40 | 20 | 95 | – | – | – | – | – | – | – | – | – | 5 | 0 | 0
CCOC(=O)/C=C(\C)OC(=O)c1cc(Oc2ccc(C(F)(F)F)cc2Cl)ccc1Cl | – | – | 20 | 25 | 20 | 95 | – | – | – | – | – | – | – | – | – | – | 10 | 0
C=C(COC(=O)c1cc(Oc2ccc(C(F)(F)F)cc2Cl)ccc1Cl)C(=O)OCCC | 100 | 100 | 30 | 35 | 10 | 75 | – | – | – | – | – | – | – | – | – | 20 | 10 | 5
CCOC(=O)/C=C(\C)COC(=O)c1cc(Oc2ccc(C(F)(F)F)cc2Cl)ccc1[N+](=O)[O-] | 100 | 100 | 10 | 20 | 20 | 35 | – | – | – | – | – | – | – | – | – | 90 | 10 | 5
COC(=O)/C=C(\C)OC(=O)c1cc(Oc2ccc(C(F)(F)F)cc2Cl)ccc1[N+](=O)[O-] | 75 | 100 | 80 | 95 | 50 | 80 | – | – | – | – | – | – | – | – | – | 25 | 5 | 15
CCCCOC(=O)/C=C/COC(=O)c1cc(Oc2ccc(C(F)(F)F)cc2Cl)ccc1[N+](=O)[O-] | – | – | – | – | – | – | 90 | 90 | 95 | 80 | 70 | 85 | 10 | 20 | 40 | – | – | –
C=C(COC(=O)c1cc(Oc2ccc(C(F)(F)F)cc2Cl)ccc1Cl)C(=O)OC | 98 | 100 | 25 | 30 | 15 | 75 | – | – | – | – | – | – | – | – | – | 10 | 10 | 5
CC(C)OC(=O)/C=C/COC(=O)c1cc(Oc2ccc(C(F)(F)F)cc2Cl)ccc1[N+](=O)[O-] | – | – | – | – | – | – | 80 | 95 | 100 | 85 | 80 | 90 | 30 | 60 | 80 | – | – | –
CCOC(=O)/C=C/COC(=O)c1cc(Oc2ccc(C(F)(F)F)cc2Cl)ccc1Cl | 100 | 100 | 30 | 70 | 45 | 85 | – | – | – | – | – | – | – | – | – | 98 | 20 | 15
CCOC(=O)/C=C(\C)OC(=O)c1cc(Oc2ccc(C(F)(F)F)cc2Cl)ccc1[N+](=O)[O-] | 85 | 100 | 90 | 98 | 40 | 60 | – | – | – | – | – | – | – | – | – | 10 | 80 | 10
CCOC(=O)/C=C(/OC(=O)c1cc(Oc2ccc(C(F)(F)F)cc2Cl)ccc1[N+](=O)[O-])C(F)(F)F | 0 | 60 | 0 | 50 | 0 | 35 | – | – | – | – | – | – | – | – | – | – | – | –
CCOC(=O)/C(C)=C(\C)OC(=O)c1cc(Oc2ccc(C(F)(F)F)cc2Cl)ccc1Cl | 90 | 100 | 25 | 30 | 20 | 25 | – | – | – | – | – | – | – | – | – | 5 | 0 | 0
COCCOC(=O)/C=C(\C)OC(=O)c1cc(Oc2ccc(C(F)(F)F)cc2Cl)ccc1[N+](=O)[O-] | 100 | 100 | 35 | 75 | 30 | 80 | – | – | – | – | – | – | – | – | – | 98 | 30 | 20
C=C(C(=O)OCC)C(C)OC(=O)c1cc(Oc2ccc(C(F)(F)F)cc2Cl)ccc1[N+](=O)[O-] (stereo not drawn) | 50 | 100 | 70 | 90 | 20 | 30 | – | – | – | – | – | – | – | – | – | 5 | 25 | 10
C=C(COC(=O)c1cc(Oc2ccc(C(F)(F)F)cc2Cl)ccc1Cl)C(=O)OCC | 100 | 100 | 70 | 95 | 20 | 90 | – | – | – | – | – | – | – | – | – | 30 | 40 | 10
